pEC50, pIC50: −log10 of the molar value. In brackets after ≈: the same amount, converted by molar mass. Activity calls are given as the source filed them. No cut-off for these calls is given here.
Columns and labels:
[1] = Plasma concentration in MK-801-induced psychosis rat model at 0.5 mg/kg, po administered 1 hr prior to MK-801 administration and measured after 90 mins; assay type: ADME, organism-based; settings: time 150 min
In short: (§1)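 Rats dosed orally, then MK-801 1 h later; locomotor activity recorded over 90 min. Plasma drawn 2.5 h post dose at end of the study and assayed for compound. n = 8/group, reported as mean (SEM).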

[2] = Protein binding in monkey plasma assessed as unbound fraction; assay type: ADME, cell-free, Macaca mulatta; settings: rhesus monkey
[3] = Selectivity ratio of Ki for N-terminal His-GST-tagged human recombinant PDE3A(669 to 1141 residues) expressed in baculovirus-infected Sf9 cells to Ki for human PDE10A2 transfected in human AD293 cells cytosolic fraction
[4] = Toxicity in rat assessed as prolactin release; settings: in vivo
[5] = Oral bioavailability in Wistar-Hannover rat at 10 mg/kg; assay type: ADME, organism-based; settings: in vivo
In short: (§2)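 Oral gavage, 5 mL/kg. Rats (n = 3 male Wistar–Hannover) received 10 mg/kg in acidified 10% Tween 80, pH 2, sampled 0.25–24 h. Rhesus (2 female, 1 male) received 5 mg/kg in 0.5% methylcellulose with 1 mol equiv HCl. Plasma quantified by LC-MS/MS. F was taken from dose-adjusted PO/IV AUC0-inf ratios versus the 2 mg/kg (rat) or 0.5 mg/kg (rhesus) IV legs; values are means of n = 3.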

[6] = Aqueous solubility of the compound at pH 7; assay type: physicochemical; settings: buffer
Rattus norvegicus [7] = test: Cognitive-enhancing activity in rat assessed as improvement in novel object recognition at 0.16 to 0.25 mg/kg, po measured after 1 hr by novel object recognition test; assay type: functional, organism-based; settings: dose 0.16-0.25 mg/kg
In short: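 Novel object recognition in rats: oral dosing, then discrimination of a novel object from one seen 48 h earlier. Doses 0.08–0.25 mg/kg; donepezil 0.56 mg/kg as positive control. Groups compared with vehicle (p < 0.05). Plasma for exposure taken 1 h post dose, n = 4/group.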

Rattus norvegicus [8] = test: Anti-psychotic activity in rat assessed as inhibition of MK-801-induced hyperlocomotion administered orally 1 hr prior to MK-801 administration and measured for 90 mins; assay type: functional, organism-based; settings: dose 0.25-0.75 mg/kg, route po, time 150.0 min
In short: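 Rats given compound orally at 0.25–0.75 mg/kg 1 h before the NMDA antagonist MK-801. Total distance travelled was recorded over 90 min and compared with vehicle + MK-801 groups (p < 0.05). n = 8/group; mean ± SEM.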

[9] = Oral bioavailability in Rhesus monkey at 5 mg/kg by LC-MS/MS analysis; assay type: ADME, organism-based, Macaca mulatta; settings: in vivo; in short: as §2
[10] = In vivo receptor occupancy at PDE10A receptor in rat striatum at 0.16 mg/kg, po measured after 1 hr; assay type: functional
In short: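 Striatal PDE10A occupancy in rats given the compound orally during the novel object recognition test. Occupancy was not measured directly but derived from plasma concentration taken 1 h post dose. n = 4/group, reported as mean (SEM).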

[11] = molecular target: T1, Nuclear receptor subfamily 1 group I member 2 (Homo sapiens, UniProt O75469); test: Activation of PXR (unknown origin) assessed as CYP3A4 induction; assay type: ADME
T1 sequence (O75469 whole entry): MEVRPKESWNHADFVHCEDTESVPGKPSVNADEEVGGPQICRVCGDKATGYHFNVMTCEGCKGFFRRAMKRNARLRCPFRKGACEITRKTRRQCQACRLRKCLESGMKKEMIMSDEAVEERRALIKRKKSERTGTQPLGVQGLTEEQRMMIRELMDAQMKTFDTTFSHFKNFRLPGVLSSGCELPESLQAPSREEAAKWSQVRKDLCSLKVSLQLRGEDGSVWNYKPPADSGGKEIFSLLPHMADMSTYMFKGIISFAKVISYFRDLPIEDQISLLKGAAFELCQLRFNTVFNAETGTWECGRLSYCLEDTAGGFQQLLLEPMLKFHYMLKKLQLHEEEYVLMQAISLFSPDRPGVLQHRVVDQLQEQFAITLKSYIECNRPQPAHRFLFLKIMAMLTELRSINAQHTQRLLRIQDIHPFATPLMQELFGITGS

[12] = Plasma concentration in rat at 0.08 mg/kg, po measured after 1 hr; assay type: ADME, organism-based
In short: (§3)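 Rat novel object recognition (episodic memory) study, orally dosed. Plasma drawn 1 h post dose at end of the experiment for compound level. n = 4/group, reported as mean (SEM).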

[13] = Plasma concentration in MK-801-induced psychosis rat model at 0.25 mg/kg, po administered 1 hr prior to MK-801 administration and measured after 90 mins; assay type: ADME, organism-based; settings: time 150 min; in short: as §1
[14] = Selectivity ratio of Ki for N-terminal GST-tagged full length human recombinant PDE9A2 expressed in baculovirus-infected Sf9 cells to Ki for human PDE10A2 transfected in human AD293 cells cytosolic fraction
[15] = molecular target: T2, cAMP and cAMP-inhibited cGMP 3',5'-cyclic phosphodiesterase 10A (Homo sapiens, UniProt Q9Y233); test: Reversible binding affinity to human full length His-tagged PDE10A2 assessed as half-life on the enzyme measured at 25 degC by surface plasmon resonance analysis
T2 sequence (Q9Y233 whole entry): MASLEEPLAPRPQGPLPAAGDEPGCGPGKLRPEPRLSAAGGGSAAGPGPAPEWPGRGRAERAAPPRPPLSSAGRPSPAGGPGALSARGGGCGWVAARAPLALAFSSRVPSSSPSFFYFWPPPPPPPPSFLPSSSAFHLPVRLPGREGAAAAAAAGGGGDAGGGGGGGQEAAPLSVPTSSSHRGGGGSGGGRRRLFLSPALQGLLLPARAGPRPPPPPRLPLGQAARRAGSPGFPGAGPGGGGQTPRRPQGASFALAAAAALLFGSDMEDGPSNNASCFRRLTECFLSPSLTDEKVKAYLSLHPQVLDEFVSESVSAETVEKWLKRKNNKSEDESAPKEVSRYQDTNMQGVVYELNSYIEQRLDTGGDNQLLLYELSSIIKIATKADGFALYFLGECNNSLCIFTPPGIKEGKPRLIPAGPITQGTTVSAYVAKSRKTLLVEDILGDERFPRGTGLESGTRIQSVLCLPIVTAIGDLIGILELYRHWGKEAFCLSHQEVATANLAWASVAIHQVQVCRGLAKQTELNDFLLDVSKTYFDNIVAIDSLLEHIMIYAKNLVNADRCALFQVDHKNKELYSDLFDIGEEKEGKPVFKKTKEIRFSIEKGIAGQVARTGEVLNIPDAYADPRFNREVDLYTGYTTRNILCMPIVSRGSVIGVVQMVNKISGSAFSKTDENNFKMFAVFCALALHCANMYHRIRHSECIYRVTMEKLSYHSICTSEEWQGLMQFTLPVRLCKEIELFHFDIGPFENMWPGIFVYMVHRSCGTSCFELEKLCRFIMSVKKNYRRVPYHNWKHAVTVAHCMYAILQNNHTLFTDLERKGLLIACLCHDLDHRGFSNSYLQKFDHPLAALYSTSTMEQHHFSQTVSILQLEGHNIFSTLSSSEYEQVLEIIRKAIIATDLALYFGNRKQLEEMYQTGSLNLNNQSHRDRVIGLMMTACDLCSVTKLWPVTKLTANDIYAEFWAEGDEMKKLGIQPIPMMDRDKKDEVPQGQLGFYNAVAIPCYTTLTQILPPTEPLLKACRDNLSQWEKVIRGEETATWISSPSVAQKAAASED

[16] = In vivo receptor occupancy at PDE10A receptor in MK-801-induced psychosis rat model striatum at 0.5 mg/kg, po administered 1 hr prior to MK-801 administration and measured after 90 mins; assay type: functional; settings: time 2.5 hrs
In short: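 Rats in the MK-801 locomotor study were dosed orally at 0.25, 0.50 or 0.75 mg/kg. Plasma was taken 2.5 h post dose and drug levels measured. Striatal PDE10A occupancy was derived from plasma concentration using the [3H]MK-8193 ex vivo occupancy relation. n = 8/group; mean (SEM).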

[17] = molecular target: T2, cAMP and cAMP-inhibited cGMP 3',5'-cyclic phosphodiesterase 10A; test: Binding affinity to human full length His-tagged PDE10A2 assessed as on-rate constant by surface plasmon resonance analysis
[18] = Toxicity in CHO cells assessed as chromosomal aberration; assay type: cell-based, Cricetulus griseus; settings: chinese hamster
P-gp (ABCB1) = P-gp (ABCB1) (Rattus norvegicus, UniProt P43245); test: Substrate activity at rat P-gp assessed as efflux ratio; assay type: ADME
Sequence of P-gp (ABCB1) (P43245 whole entry): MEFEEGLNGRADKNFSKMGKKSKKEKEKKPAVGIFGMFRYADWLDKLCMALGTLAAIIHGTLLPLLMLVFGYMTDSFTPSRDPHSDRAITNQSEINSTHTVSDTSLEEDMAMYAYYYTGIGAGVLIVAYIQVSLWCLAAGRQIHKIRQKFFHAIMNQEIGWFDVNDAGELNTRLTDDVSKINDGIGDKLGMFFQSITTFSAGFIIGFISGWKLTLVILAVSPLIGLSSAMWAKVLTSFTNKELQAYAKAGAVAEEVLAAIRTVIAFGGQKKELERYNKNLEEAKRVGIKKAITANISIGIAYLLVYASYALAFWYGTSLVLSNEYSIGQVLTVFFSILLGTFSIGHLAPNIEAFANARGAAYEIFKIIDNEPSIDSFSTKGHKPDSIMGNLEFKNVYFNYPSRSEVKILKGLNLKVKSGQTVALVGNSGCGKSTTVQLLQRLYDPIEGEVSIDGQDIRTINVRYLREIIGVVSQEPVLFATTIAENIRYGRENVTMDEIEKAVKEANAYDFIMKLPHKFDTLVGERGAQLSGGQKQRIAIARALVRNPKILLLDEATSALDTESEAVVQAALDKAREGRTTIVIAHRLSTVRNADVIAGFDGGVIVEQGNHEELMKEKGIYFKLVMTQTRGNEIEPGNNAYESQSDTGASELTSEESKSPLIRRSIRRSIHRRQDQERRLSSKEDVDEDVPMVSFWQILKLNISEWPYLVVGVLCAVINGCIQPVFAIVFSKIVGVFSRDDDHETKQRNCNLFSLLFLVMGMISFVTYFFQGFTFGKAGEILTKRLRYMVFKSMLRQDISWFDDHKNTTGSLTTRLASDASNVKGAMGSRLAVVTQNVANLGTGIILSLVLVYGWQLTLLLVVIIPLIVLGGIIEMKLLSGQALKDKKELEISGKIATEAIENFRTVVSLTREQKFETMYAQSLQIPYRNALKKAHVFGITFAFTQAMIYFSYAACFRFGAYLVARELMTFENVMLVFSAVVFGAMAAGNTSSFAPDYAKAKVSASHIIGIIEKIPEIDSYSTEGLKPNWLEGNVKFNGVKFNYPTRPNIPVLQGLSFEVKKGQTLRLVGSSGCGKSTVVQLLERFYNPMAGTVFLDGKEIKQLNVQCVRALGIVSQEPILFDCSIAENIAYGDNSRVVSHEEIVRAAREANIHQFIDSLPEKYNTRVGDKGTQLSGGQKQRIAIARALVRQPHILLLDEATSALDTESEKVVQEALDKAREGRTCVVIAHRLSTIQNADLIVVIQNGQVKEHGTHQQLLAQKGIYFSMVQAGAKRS

[19] = Plasma concentration in rat at 0.25 mg/kg, po measured after 1 hr; assay type: ADME, organism-based; in short: as §3
[20] = Protein binding in rat plasma assessed as unbound fraction; assay type: ADME, cell-free
[21] = Unbound plasma clearance in rat; assay type: ADME; settings: in vivo
In short: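 Rat unbound clearance (CLu) was calculated by dividing the measured rat plasma clearance by the rat plasma free fraction.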

[22] = Protein binding in human plasma; assay type: ADME, cell-free
[23] = molecular target: Somatostatin receptor type 2 (Homo sapiens, UniProt P30874); test: Displacement of [125I]somatostatin from human full-length recombinant SSTR2 expressed in CHO-K1 cells by radioligand binding assay; assay type: cell-based
Sequence of Somatostatin receptor type 2 (P30874 whole entry): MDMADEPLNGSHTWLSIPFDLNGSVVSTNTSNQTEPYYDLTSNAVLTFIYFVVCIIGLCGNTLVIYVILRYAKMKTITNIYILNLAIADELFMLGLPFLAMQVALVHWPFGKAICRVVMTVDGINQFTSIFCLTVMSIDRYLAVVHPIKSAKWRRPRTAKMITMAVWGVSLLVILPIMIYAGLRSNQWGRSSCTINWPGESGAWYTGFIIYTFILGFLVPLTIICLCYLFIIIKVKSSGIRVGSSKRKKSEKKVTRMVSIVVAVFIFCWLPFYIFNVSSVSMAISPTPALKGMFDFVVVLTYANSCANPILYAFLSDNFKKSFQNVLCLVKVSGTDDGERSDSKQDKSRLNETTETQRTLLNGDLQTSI

[24] = Half-life in Wistar-Hannover rat at 2 mg/kg, iv by LC-MS/MS analysis; assay type: ADME, organism-based; settings: in vivo
In short: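 IV bolus in DMSO/PEG400 (1:1). Male Wistar–Hannover rats (n = 3, ~300 g): 2 mg/kg via jugular cannula, sampled 0.03–24 h. Male rhesus (n = 3): 0.5 mg/kg into saphenous or cephalic vein, sampled to 24 h. Plasma (EDTA) analysed by LC-MS/MS after acetonitrile precipitation. Non-compartmental analysis; CL = dose/AUC0-inf; t1/2 from log-linear regression of the terminal phase. Values are means.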

[25] = Protein binding in rat plasma; assay type: ADME, cell-free

With Cc1ccc([C@H]2C[C@@H]2COc2cc(NCc3nnc(C)s3)nc(C)n2)nc1 [MK-8189] the concentration at 2.5 h [1] was 36 nM, the Fu [2] was 8.7% and the Ratio Ki [3] was > 500000. The Activity [4] was “Non-Toxic”, the F [5] was 46% and the solubility [6] was 167 µM (≈ 63.9 µg/mL). For the same compound, the Activity (Rattus norvegicus [7]) was “Active”, the Activity (Rattus norvegicus [8]) was “Dose-Dependent Effect” and the F [9] was 41%. For the same compound, the Occ [10] was 29%, the pEC50 [11] was < 4.52 and the concentration at 1 h [12] was 16 nM. For the same compound, the concentration at 2.5 h [13] was 17 nM, the Ratio Ki [14] was > 500000 and the T1/2 [15] was 6.7 min. The Occ [16] was 41%, the K [17] was 8 10^7/M/s and the Activity [18] was “Non-Toxic”. It also gave an efflux ratio (P-gp (ABCB1)) of 2.6, a concentration at 1 h [19] of 29 nM and a Fu [20] of 8.2%. It also gave a CL free [21] of 260 mL/min/kg, a PPB [22] of 96% and a pIC50 [23] of 5.55. For the same compound, the t1/2 [24] was 288 min and the PPB [25] was 91.8%.

Reference: ChEMBL document CHEMBL5316310, “Discovery of MK-8189, a Highly Potent and Selective PDE10A Inhibitor for the Treatment of Schizophrenia” (J Med Chem, 2023)
